Activity calls are given as the source filed them. No cut-off for these calls is given here.
Legend:
[1] = species: Bos taurus; test: Ratio of IC50 of drug to IC50 of colchicine for calf brain tubulin polymerization
Procedure, shortened: (§1)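 Calf brain tubulin purified by three assembly–disassembly cycles, used at a final 2–3 mg/mL in pH 6.6 buffer (0.1 M MES, 0.5 mM MgCl2, 2 mM EGTA, 1 mM GTP). Assembly followed by turbidity at 400 nm at 37 °C.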

[2] = test system: B16; test: Cytotoxicity against mouse B16 cells assessed as cell viability after 48 hrs by MTT test; assay type: functional, cell-based; conditions: B16, 48 h
Procedure, shortened: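 Murine B16 melanoma cells grown in DMEM with 2 mM L-glutamine, 10% FBS and penicillin/streptomycin at 37 °C, 5% CO2. Cells plated at 5000/well. After 24 h, compound added in triplicate at final 0.25 ng/mL to 25 µg/mL in 10-fold dilutions (DMSO stock, 1% DMSO controls). IC50 from 3–7 independent triplicate experiments.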

[3] = test system: EA.hy 926; test: Induction of morphological changes in human EA.hy 926 cells assessed as rounding up after 2 hrs; assay type: functional
Procedure, shortened: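 EA.hy 926 cells (HUVEC–A549 fusion line) grown in DMEM with 2 mM glutamine, 10% FBS and penicillin/streptomycin at 37 °C, 5% CO2. Plated at 5000 cells/well and exposed in triplicate to 10-fold dilutions for 2 h. Solvent control was 1% DMSO. Wells photographed at the centre. Value is the lowest concentration at which rounding up was seen.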

[4] = Inhibition of tubulin polymerization; procedure, shortened: as §1

SMILES: COc1cc2c(C(=O)c3cc(OC)c(OC)c(OC)c3)cn(S(=O)(=O)c3ccccc3)c2cc1OS(C)(=O)=O
- Ratio IC50 [1]: 18
- IC50 [2]: 3140 nM
- Activity [3]: 1.3 µM

SMILES: COc1cc2c(cc1OS(C)(=O)=O)c(C(=O)c1cc(OC)c(OC)c(OC)c1)cn2S(=O)(=O)c1ccccc1
- Ratio IC50 [1]: 15
- IC50 [2]: 3290 nM
- Activity [3]: 10.86 µM

SMILES: COc1ccc(/C=C\c2cc(OC)c(OC)c(OC)c2)cc1O [COMBRETASTATIN A4]
- Ratio IC50 [1]: 0.7
- IC50 [2]: 3 nM
- Activity [3]: 0.008 µM
- IC50 [4]: 2200 nM

SMILES: COc1ccc2c(C(=O)c3cc(OC)c(OC)c(OC)c3)c[nH]c2c1
- Ratio IC50 [1]: 0.4
- IC50 [2]: 13 nM
- Activity [3]: 0.007 µM
- IC50 [4]: 2800 nM

SMILES: COc1cc(C(=O)c2c[nH]c3c(OS(C)(=O)=O)c(OC)ccc23)cc(OC)c1OC
- Ratio IC50 [1]: 2.7
- IC50 [2]: 170 nM
- Activity [3]: 0.013 µM

SMILES: COc1cc2[nH]cc(C(=O)c3cc(OC)c(OC)c(OC)c3)c2cc1OS(C)(=O)=O
- Activity [1]: inactive
- IC50 [2]: 13700 nM
- Activity [3]: 14.35 µM

SMILES: COc1cc2c(c(OC)c1OC)-c1ccc(OC)c(=O)cc1[C@@H](NC(C)=O)CC2 [COLCHICINE]
- IC50 [2]: 31 nM
- Activity [3]: 0.003 µM

SMILES: COc1cc2c(C(=O)c3cc(OC)c(OC)c(OC)c3)c[nH]c2cc1O
- Ratio IC50 [1]: 12
- IC50 [2]: 5070 nM
- Activity [3]: 8.74 µM

SMILES: COc1cc2c(C(=O)c3cc(OC)c(OC)c(OC)c3)c[nH]c2cc1OS(C)(=O)=O
- Activity [1]: inactive
- IC50 [2]: 32400 nM
- Activity [3]: 28.71 µM
